# Reference: ChEMBL document CHEMBL2146449, “Design, synthesis, and biological evaluation of the analogues of glaziovianin A, a potent antitumor isoflavone” (Bioorg Med Chem, 2012)
# Active and inactive are the calls of the source. The rule behind the calls is not given here.
# What was measured:
# [1] = Cytotoxicity against human HeLaS3 cells after 48 hrs by WST8 assay; type: functional, cell-based; settings: HeLa S3, 48 h
# In short: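 HeLa S3 seeded at 3 × 10^3 cells/well, left overnight, then given a range of compound concentrations for 48 h. WST-8 added for 2 h and absorbance read at 450 nm. Viability (% control) = (sample − blank)/(0 µM well − blank) × 100. Cells in DMEM + 10% FCS, 37 °C, 5% CO2.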
# HeLa S3 [2] = experiment: Ratio of glaziovianin A IC50 to compound IC50 for human HeLaS3 cells; type: functional
# [3] = Cell cycle arrest in human HeLaS3 cells assessed as accumulation at G2/M phase at 1 uM after 24 hrs by flow cytometric analysis; type: functional, cell-based; settings: HeLa S3
# In short: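 HeLa S3 cells at 3 × 10^4 cells/mL exposed to compound for 24 h, harvested, fixed in 70% EtOH at -20 °C, stained with propidium iodide; DNA content read by flow cytometry. DMSO-treated cells as control. Cells kept in DMEM with 10% FCS at 37 °C, 5% CO2.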
# HeLa S3 [4] = experiment: Induction of mitotic arrest in human HeLaS3 cells assessed as abnormal multipolar spindles at 1 uM after 6 hrs by immunofluorescence staining; type: functional, cell-based
# In short: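 HeLa S3 at 3 × 10^4 cells/mL grown on coverslips, treated 6 h, fixed in -20 °C MeOH for 5 min. Anti-α-tubulin DM1A (1:250) in PBS with 0.5% BSA for 1 h at 37 °C, then Alexa488 anti-mouse IgG (1:2000) for 1 h. DAPI 0.1 µg/mL for chromosomes; spindles examined by fluorescence microscopy. DMSO control.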
Compound,IC50 [1],Ratio IC50 (HeLa S3 [2]),Activity [3],Activity (HeLa S3 [4])
COc1cc2c(=O)c(-c3cc(OC)c4c(c3OC)OCO4)coc2cc1OC/C=C/CCC(=O)NCCCCCCNC(=O)CCCC[C@@H]1SC[C@@H]2NC(=O)N[C@@H]21,15.5 µM,0.038,,
COc1cc2occ(-c3c(Br)c(OC)c4c(c3OC)OCO4)c(=O)c2cc1OC,67.8 µM,0.009,,
COc1cc2c(=O)c(-c3cc(OC)c4c(c3OC)OCO4)coc2cc1OC1O[C@H](COC(C)=O)[C@@H](OC(C)=O)[C@H](OC(C)=O)[C@H]1OC(C)=O (mixture of isomers),> 100 µM,,,
COc1cc2occ(-c3cc(OC)c(OC)c(OC)c3OC)c(=O)c2cc1OC,22 µM,0.027,,
COc1cc2occ(-c3cc(OC)c4c(c3OC)OCO4)c(=O)c2cc1OC [GLAZIOVIANIN A],0.59 µM,,Active,Active
COc1cc2c(=O)c(-c3cc(OC)c4c(c3OC)OCO4)coc2cc1OCc1ccccc1,0.19 µM,3.1,Active,Active
COc1cc2occ(-c3ccc4c(c3)OCO4)c(=O)c2cc1OC,,0.01,,
C#CCOc1cc2occ(-c3cc(OC)c4c(c3OC)OCO4)c(=O)c2cc1OC,0.17 µM,3.5,Active,Active
C=CCOc1cc2occ(-c3cc(OC)c4c(c3OC)OCO4)c(=O)c2cc1OC,0.46 µM,1.3,Active,Active
COc1cc2c(=O)c(-c3cc(OC)c4c(c3OC)OCO4)coc2cc1OC1O[C@H](CO)[C@@H](O)[C@H](O)[C@H]1O (mixture of isomers),> 100 µM,,,
COc1cc2occ(-c3cc(OC)c4c(c3OC)OC(C)(C)O4)c(=O)c2cc1OC,> 100 µM,,,
COc1cc2c(=O)c(-c3cc(OC)c4c(c3OC)OCO4)coc2cc1OC/C=C/CCC(=O)NCCCCCCNC(=O)CCCC1=C2C(C)=CC(C)=[N+]2[B-](F)(F)n2c(C)cc(C)c21,17.4 µM,0.034,,
COc1cc2c(=O)c(-c3cc(OC)c4c(c3OC)OCO4)coc2cc1OCCCCCC(=O)NCCCCCCNC(=O)CCCC[C@@H]1SC[C@@H]2NC(=O)N[C@@H]21,15.2 µM,0.039,,
COc1cc(-c2coc3cc(OC)c(OC)c(OC)c3c2=O)c(OC)c2c1OCO2,> 100 µM,,,
COc1cc2c(=O)c(-c3cc(OC)c4c(c3OC)OCO4)coc2cc1O,> 100 µM,,,
COc1cc2c(=O)c(-c3cc(OC)c4c(c3OC)OCO4)coc2cc1OC1CCCCO1 (stereo not drawn),> 100 µM,,,
COc1cc2c(=O)c(-c3cc(OC)c4c(c3OC)OCO4)coc2cc1OCC(O)CO (stereo not drawn),> 100 µM,,,
